This passage reports Activity results from ChEMBL document CHEMBL3596120, “Discovery of natural alkaloid bouchardatine as a novel inhibitor of adipogenesis/lipogenesis in 3T3-L1 adipocytes” (Bioorg Med Chem, 2015).

Calls of active or inactive are those of the source. The calls are words filed in the database; no cut-off is given here.

Experiment [1] concerns 3T3-L1. Kind of experiment: Effect on in AMPKalpha protein expression in mouse 3T3L1 cells at 25 uM after 0.5 to 4 hrs by Western blot method. Type of experiment: functional, cell-based. A general note: In western blotting, separated proteins are transferred to a membrane and probed.
Experiment [2] in a line: Reduction in PPARgamma protein expression in mouse 3T3L1 cells at 0.2 mM after 3 days by Western blot method. It counts as functional, cell-based. As to conditions: 3T3-L1. In short, it runs like this: (§1)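 3T3-L1 preadipocytes grown in DMEM with 10% FBS at 37 °C under 5% CO2. Differentiation starts 2 days post-confluence (day 0) with IBMX, 100 ng/mL dexamethasone and insulin for 3 d, then insulin in 10% FBS/DMEM for 3 d, then basic medium for 3 d. Compound is added on day 0 and renewed at day 3. Vehicle control receives the same volume of DMSO.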

Experiment [3] deals with 3T3-L1. Nature of the experiment: Increase in AMPKalpha Thr172 phosphorylation in mouse 3T3L1 cells at 0.2 mM after 9 days by Western blot method. It counts as cell-based. The procedure, abridged: (§2)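 Mouse 3T3-L1 cells taken through the differentiation protocol, with compound or DMSO vehicle given from day 0 and renewed at day 3. Cells lysed on ice for 0.5 h in RIPA with PMSF, Na3VO4, NaF and protease inhibitors, then centrifuged at 12,000g. Lysates run on 12% SDS-PAGE and transferred to PVDF. Blots probed overnight at 4 °C and detected with HRP secondary. Bands quantified by optical density against GAPDH. Three independent experiments.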

Experiment [4] in a line: Reduction in SCD1 protein expression in mouse 3T3L1 cells at 0.2 mM after 3 days by Western blot method. It counts as functional, cell-based. As to conditions: 3T3-L1. In short, it runs like this:
as §1

The nature of experiment [5]: Reduction in FAS protein expression in mouse 3T3L1 cells at 0.2 mM after 3 days by Western blot method. It counts as functional, cell-based. As to conditions: 3T3-L1. The procedure, abridged: as §1
Experiment [6] in a line: Reduction in C/EBPalpha protein expression in mouse 3T3L1 cells at 0.2 mM after 3 days by Western blot method. It counts as functional, cell-based. As to conditions: 3T3-L1. The procedure, abridged: as §2
The subject of experiment [7] is 3T3-L1. Kind of experiment: Activation of AMPK in mouse 3T3L1 cells assessed as increase in ACC Ser79 phosphorylation at 0.2 mM after 9 days by Western blot method. Type of experiment: cell-based. In short, it runs like this:
as §2

Experiment [8] in a line: Reduction in SREBP-1c protein expression in mouse 3T3L1 cells at 0.2 mM after 3 days by Western blot method. As to conditions: 3T3-L1. Type of experiment: functional, cell-based. In short, it runs like this: as §1
The subject of experiment [9] is 3T3-L1. Kind of experiment: Inhibition of adipogenesis in mouse 3T3L1 cells assessed as reduction in triglyceride content at 0.2 mM by colorimetric assay. It counts as functional, cell-based.

With `NC(=O)c1ncn([C@@H]2O[C@H](CO)[C@@H](O)[C@H]2O)c1N`, the result in the experiment on 3T3-L1 [1] was inactive. Besides, the result (in [2]; with 3T3-L1 [3]; in [4]; in [5]; in experiment [6]; with 3T3-L1 [7]) was Active. Moreover, the outcome (in [8]; in the experiment on 3T3-L1 [9]) was Active.
